For data set [1], the target named is Ornithine decarboxylase antizyme 1 (Homo sapiens) (UniProt P54368). The data set is described as follows: Induction of OAZ1 in human DU145 cells assessed as reduction in intracellular ODC activity at 10 uM after 6 hrs relative to control. Also on record: scale not given: the % may be the effect or the level left.
Data set [2] concerns the target T1, Amine oxidase [copper-containing] 3 (Bos taurus) (UniProt Q9TTK6).
T1 sequence (whole entry): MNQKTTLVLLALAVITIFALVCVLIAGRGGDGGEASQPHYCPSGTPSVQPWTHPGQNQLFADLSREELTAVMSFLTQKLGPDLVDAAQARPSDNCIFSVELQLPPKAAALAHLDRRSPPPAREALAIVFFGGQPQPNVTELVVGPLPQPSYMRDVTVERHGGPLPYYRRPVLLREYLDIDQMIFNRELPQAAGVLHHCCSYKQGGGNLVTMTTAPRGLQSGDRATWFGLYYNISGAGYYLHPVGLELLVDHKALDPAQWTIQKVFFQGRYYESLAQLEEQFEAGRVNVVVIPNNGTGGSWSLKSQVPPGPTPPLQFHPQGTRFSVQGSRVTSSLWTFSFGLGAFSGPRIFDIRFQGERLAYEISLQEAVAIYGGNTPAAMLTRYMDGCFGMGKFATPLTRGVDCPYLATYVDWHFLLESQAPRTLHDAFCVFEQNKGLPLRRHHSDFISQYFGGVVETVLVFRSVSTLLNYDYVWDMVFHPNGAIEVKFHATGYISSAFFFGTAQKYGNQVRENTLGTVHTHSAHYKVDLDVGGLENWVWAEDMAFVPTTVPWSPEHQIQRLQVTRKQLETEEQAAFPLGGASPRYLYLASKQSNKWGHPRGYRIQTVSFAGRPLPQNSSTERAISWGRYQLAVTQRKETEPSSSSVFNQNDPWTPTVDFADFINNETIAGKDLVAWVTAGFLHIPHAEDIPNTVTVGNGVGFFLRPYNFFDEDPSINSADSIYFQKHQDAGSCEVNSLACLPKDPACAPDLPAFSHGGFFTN
The data set can be described thus: Inhibition of bovine plasma SSAO at 50 uM using spermine as substrate relative to control. The method, boiled down: (§1)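 Competition with natural substrate at fixed 50 μM: spermine for purified bovine plasma SSAO and human recombinant SMOX, N1-acetylspermidine for human recombinant APAO. Analogue tested at 50 μM, with activity expressed relative to reaction without analogue.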

Data set [3] deals with Ornithine decarboxylase antizyme 1 (Homo sapiens) (UniProt P54368). The data set can be described thus: Induction of OAZ1 in human DU145 cells assessed as reduction in intracellular ODC activity at 100 uM after 6 hrs relative to control. Also on record: scale not given: the % may be the effect or the level left.
The target in data set [4] is T2, S-adenosylmethionine decarboxylase proenzyme (Homo sapiens) (UniProt P17707).
T2 sequence (whole entry): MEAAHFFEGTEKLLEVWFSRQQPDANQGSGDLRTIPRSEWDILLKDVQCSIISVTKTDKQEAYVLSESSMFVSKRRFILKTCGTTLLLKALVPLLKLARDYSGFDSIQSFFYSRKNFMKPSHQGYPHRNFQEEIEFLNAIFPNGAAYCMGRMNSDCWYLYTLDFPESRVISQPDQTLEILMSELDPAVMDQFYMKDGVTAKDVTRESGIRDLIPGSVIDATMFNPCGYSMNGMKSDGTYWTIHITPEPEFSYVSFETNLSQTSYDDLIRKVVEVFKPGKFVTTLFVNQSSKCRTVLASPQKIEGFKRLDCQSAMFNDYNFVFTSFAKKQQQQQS
The data set can be described thus: Inhibition of AdoMetDC in human DU145 cells at 100 uM after 3 days. Format: cell-based.

Data set [5] deals with T3, Ornithine decarboxylase (Homo sapiens) (UniProt P11926).
T3 sequence (whole entry): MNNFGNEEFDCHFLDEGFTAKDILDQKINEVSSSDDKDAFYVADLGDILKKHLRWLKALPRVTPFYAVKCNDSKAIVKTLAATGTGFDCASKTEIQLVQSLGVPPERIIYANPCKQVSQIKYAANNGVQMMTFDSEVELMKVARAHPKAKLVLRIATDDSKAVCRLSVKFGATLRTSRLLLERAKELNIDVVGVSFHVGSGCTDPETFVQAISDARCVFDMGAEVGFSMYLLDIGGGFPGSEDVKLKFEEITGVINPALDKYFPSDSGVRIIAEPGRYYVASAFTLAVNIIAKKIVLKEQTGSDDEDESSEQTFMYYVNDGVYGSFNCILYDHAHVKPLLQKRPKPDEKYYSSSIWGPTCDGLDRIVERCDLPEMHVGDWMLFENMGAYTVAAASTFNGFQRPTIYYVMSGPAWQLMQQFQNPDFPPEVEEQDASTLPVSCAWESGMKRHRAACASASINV
The data set is described as follows: Inhibition of ODC in human DU145 cells at 100 uM after 6 hrs. Format: cell-based.

Data set [6] concerns the target Diamine acetyltransferase 1 (Homo sapiens) (UniProt P21673). The data set can be described thus: Induction of changes in SSAT activity in human DU145 cells at 100 uM after 6 hrs. Format: cell-based.
Data set [7] addresses Diamine acetyltransferase 1 (Mus musculus) (UniProt P48026). The data set is described as follows: Inhibition of recombinant mouse SSAT using spm as substrate at 500 uM relative to control. Summed up:
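Mouse recombinant SSAT acetylation with spermine fixed at 50 μM as substrate, analogue present at 500 μM. Activity expressed relative to reaction without analogue.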

Data set [8] deals with T3, Ornithine decarboxylase (Homo sapiens). The data set is described as follows: Inhibition of ODC in human DU145 cells at 100 uM after 3 days. Format: cell-based.
The target of data set [9] is Spermine oxidase (Homo sapiens) (UniProt Q9NWM0). The data set is described as follows: Inhibition of recombinant human SMOX at 50 uM using spermine as substrate relative to control. The method, boiled down: as §1
Spermine oxidase (Homo sapiens), sequence (Q9NWM0 whole entry): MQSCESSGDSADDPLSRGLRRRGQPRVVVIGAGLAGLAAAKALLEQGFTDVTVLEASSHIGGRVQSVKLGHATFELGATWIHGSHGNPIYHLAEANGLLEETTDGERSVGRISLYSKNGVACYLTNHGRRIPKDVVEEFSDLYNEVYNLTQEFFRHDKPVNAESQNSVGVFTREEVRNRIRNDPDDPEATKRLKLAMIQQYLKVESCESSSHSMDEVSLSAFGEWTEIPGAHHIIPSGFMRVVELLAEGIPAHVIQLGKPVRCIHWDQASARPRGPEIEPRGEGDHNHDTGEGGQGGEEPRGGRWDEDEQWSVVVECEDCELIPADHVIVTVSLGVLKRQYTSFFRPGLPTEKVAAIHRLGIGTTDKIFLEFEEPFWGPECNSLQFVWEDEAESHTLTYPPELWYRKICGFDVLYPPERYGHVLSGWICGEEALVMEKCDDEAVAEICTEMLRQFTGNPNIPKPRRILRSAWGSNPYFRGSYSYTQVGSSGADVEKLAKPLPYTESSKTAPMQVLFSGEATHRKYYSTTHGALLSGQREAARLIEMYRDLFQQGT
In data set [10] the target is T2, S-adenosylmethionine decarboxylase proenzyme (Homo sapiens). The data set can be described thus: Inhibition of AdoMetDC in human DU145 cells at 100 uM after 6 hrs. Format: cell-based.
The target in data set [11] is Diamine acetyltransferase 1 (Homo sapiens) (UniProt P21673). The data set is described as follows: Induction of changes in SSAT activity in human DU145 cells at 100 uM after 3 days. Format: cell-based.
Diamine acetyltransferase 1 (Homo sapiens), sequence (P21673 whole entry): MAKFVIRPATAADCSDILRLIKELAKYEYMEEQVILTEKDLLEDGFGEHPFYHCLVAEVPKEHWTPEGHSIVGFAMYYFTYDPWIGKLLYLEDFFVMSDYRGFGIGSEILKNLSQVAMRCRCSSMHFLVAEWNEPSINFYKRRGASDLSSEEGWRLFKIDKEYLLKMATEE
In another data set the test system is DU-145. The data set is described as follows: Reversal of alpha-difluoromethylornithine-induced growth arrest in human DU145 cells at 100 uM after 3 days. Format: functional, cell-based. The method, boiled down: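 DU145 cells cultured 3 days with 100 μM analogue, with or without 5 mM DFMO, all supplemented with 1 mM aminoguanidine. Growth assessed by electronic cell counting. Means ± SD, n = 3.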

The target of data set [12] is Spermine oxidase (Homo sapiens) (UniProt Q9NWM0). The data set is described as follows: Inhibition of recombinant human SMOX at 500 uM using spermine as substrate relative to control. Summed up:
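Human recombinant SMOX reaction with spermine fixed at 50 μM as substrate, analogue added at 500 μM. Activity expressed relative to reaction without analogue.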

Another data set has as its system CC(CN)CNCCCCNCC(C)CN. The data set is described as follows: (§2) Substrate activity at recombinant mouse SSAT assessed as Km at 2000 to 6000 uM. Format: ADME.
The next data set deals with CC(CCN)NCCCCNC(C)CCN. Described as §2. Format: ADME.

The source of these data is ChEMBL document CHEMBL4321859, “Unforeseen Possibilities To Investigate the Regulation of Polyamine Metabolism Revealed by Novel C-Methylated Spermine Derivatives” (J Med Chem, 2019).

The source made the active and inactive calls. The rule behind the calls is not given here.

Ornithine decarboxylase antizyme 1 (Homo sapiens), sequence (P54368 whole entry): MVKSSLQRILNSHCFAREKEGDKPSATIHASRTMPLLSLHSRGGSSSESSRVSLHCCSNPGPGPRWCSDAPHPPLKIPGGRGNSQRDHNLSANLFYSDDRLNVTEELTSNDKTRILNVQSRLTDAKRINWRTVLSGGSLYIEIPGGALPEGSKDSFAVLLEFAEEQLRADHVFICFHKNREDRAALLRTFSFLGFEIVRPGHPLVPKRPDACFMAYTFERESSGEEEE
Diamine acetyltransferase 1 (Mus musculus), sequence (chain, as listed by the source): as the sequence (P21673 whole entry) above, with V5K, A12S, E32D, L42Q, R119K, T169A counted along it
Diamine acetyltransferase 1 (Mus musculus) (UniProt P48026), sequence (P48026 whole entry): as the sequence (P21673 whole entry) above, with V5K, A12S, E32D, L42Q, R119K, T169A counted along it

`CC(CCN)NCCCCNC(C)CCN` (centres undefined): the Activity stood at 5% in data set [1] and 55% in [3]. For the same molecule, the inhibition entry in data set [2], in [5] and in data set [8] was “inactive” each time. The inhibition entry in data set [4] and in [10] was “Active” each time. Further, the result in [6] and in data set [11] was inactive. Besides, the inhibition in data set [7] is 75%; in data set [9], 70%. For the same molecule, in the data set with DU-145, the outcome was Active.

As to `CC(CN)CNCCCCNCC(C)CN` (centres undefined), the Activity in data set [1] is 80%. Moreover, the inhibition in data set [2] was 80%; in data set [12], 70%. For the same molecule, the inhibition entry in [4], in data set [5], in [8] and in [10] was “Active” in each case. Further, in data set [6], the result was inactive. Besides, the outcome (in data set [11]; in the data set on DU-145) was Active.

On to “Diamine acetyltransferase 1 (Mus musculus)”, for which, in the data set with CC(CN)CNCCCCNCC(C)CN, the Km worked out at 52 µM and the Vmax was 0.895 µmol/min/mg. Moreover, in the data set with CC(CCN)NCCCCNC(C)CCN, the Km turned out to be 60 µM and the Vmax amounted to 0.136 µmol/min/mg.

Consider `CC(N)CCNCCCCNCCC(C)N` (centres undefined), for which, in data set [1], the Activity was 80%. Further, the inhibition result in data set [2] is “inactive”. Besides, the inhibition entry in [4], in data set [5], in data set [8] and in data set [10] was “Active” throughout. The result in data set [6] was inactive. Also, the inhibition in data set [7] was 80%. The result (in [11]; in the data set with DU-145) was Active.

Turning to `NCCCNCCCCNCCCN`, the Activity in [1] is 80%. In addition, the inhibition result in data set [5] and in data set [8] was “Active” throughout.

For orientation: inhibition means the drop in the measured response relative to a control, in per cent. In general, Km refers to the substrate concentration at which the rate is half of its maximum. In general, Vmax refers to the rate approached at saturating substrate.
